8 compounds from ChEMBL document CHEMBL2417369, “Synthesis and evaluation of heteroaryl substituted diazaspirocycles as scaffolds to probe the ATP-binding site of protein kinases” (Bioorg Med Chem, 2013) can be followed below.

For experiment [1], the target named is T1, Serine/threonine-protein kinase Chk1 (Homo sapiens) (UniProt O14757).
T1 sequence (whole entry): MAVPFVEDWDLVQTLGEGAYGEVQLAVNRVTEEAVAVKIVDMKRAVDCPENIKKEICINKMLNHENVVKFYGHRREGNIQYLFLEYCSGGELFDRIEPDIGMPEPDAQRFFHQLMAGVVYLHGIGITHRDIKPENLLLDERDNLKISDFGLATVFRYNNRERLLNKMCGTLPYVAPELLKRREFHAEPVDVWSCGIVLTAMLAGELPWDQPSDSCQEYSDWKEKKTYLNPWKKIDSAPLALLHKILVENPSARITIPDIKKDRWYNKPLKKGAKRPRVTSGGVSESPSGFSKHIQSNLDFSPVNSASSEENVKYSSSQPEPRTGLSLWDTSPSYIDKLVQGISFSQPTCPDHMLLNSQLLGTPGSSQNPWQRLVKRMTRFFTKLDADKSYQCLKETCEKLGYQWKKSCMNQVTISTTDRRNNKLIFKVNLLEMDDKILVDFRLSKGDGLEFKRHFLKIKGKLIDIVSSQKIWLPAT
In words: Inhibition of CHK1 (unknown origin) at 30 uM by microfluidic mobility shift assay relative to control. The gist of the method:
(§1)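 Single-point screen in a 24-enzyme kinase panel using a microfluidic assay. Each compound was tested at […] with ATP at roughly the Km for each enzyme. The pan-AGC inhibitor H-89 served as an internal control on every plate.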

Experiment [2] deals with T2, MAP kinase-activated protein kinase 5 (Homo sapiens) (UniProt Q8IW41).
T2 sequence (whole entry): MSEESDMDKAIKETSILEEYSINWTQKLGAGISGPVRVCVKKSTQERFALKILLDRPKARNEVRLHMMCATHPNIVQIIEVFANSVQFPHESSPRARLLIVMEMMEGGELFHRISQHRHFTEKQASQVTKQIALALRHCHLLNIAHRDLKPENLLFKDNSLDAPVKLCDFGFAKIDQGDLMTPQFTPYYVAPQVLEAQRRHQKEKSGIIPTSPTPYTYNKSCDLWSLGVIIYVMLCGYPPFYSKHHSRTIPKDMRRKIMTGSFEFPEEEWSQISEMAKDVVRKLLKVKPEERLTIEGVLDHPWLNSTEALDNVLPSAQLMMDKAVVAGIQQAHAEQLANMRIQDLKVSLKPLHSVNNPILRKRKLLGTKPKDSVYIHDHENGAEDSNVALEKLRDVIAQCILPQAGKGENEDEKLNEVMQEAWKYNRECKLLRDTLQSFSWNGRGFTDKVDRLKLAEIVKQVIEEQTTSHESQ
Put plainly: Inhibition of MAPKAPK5 (unknown origin) at 30 uM by microfluidic mobility shift assay relative to control. The gist of the method: as §1

The species entered for experiment [3] is Homo sapiens. In words: Inhibition of PKA (unknown origin) at 30 uM by microfluidic mobility shift assay relative to control. The gist of the method: as §1
Experiment [4] deals with RAC-alpha serine/threonine-protein kinase (Homo sapiens, UniProt P31749). Put plainly: Inhibition of AKT1 (unknown origin) at 30 uM by microfluidic mobility shift assay relative to control. In a few lines: as §1
Sequence of RAC-alpha serine/threonine-protein kinase (P31749 whole entry): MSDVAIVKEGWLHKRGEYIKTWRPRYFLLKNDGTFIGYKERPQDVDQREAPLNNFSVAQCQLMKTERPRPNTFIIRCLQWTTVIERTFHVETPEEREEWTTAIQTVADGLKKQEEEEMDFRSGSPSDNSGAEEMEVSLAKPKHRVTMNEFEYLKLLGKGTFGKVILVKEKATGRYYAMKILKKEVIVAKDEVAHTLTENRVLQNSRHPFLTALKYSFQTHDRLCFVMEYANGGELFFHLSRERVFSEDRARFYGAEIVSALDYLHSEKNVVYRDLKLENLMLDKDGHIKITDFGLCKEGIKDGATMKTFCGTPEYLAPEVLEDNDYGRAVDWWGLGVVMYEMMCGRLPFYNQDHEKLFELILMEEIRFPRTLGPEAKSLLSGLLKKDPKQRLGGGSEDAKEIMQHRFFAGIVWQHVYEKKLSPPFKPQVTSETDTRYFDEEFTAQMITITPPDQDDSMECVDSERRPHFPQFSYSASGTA
Experiment [5] addresses MAP kinase-activated protein kinase 2 (Homo sapiens) (UniProt P49137). In words: Inhibition of MK2 (unknown origin) at 30 uM by microfluidic mobility shift assay relative to control. In a few lines: as §1
Experiment [6] addresses Ribosomal protein S6 kinase alpha-5 (Homo sapiens, UniProt O75582). In words: Inhibition of MSK1 (unknown origin) at 30 uM by microfluidic mobility shift assay relative to control. The gist of the method:
as §1

The target in experiment [7] is T3, Serine/threonine-protein kinase D2 (Homo sapiens) (UniProt Q9BZL6).
T3 sequence (whole entry): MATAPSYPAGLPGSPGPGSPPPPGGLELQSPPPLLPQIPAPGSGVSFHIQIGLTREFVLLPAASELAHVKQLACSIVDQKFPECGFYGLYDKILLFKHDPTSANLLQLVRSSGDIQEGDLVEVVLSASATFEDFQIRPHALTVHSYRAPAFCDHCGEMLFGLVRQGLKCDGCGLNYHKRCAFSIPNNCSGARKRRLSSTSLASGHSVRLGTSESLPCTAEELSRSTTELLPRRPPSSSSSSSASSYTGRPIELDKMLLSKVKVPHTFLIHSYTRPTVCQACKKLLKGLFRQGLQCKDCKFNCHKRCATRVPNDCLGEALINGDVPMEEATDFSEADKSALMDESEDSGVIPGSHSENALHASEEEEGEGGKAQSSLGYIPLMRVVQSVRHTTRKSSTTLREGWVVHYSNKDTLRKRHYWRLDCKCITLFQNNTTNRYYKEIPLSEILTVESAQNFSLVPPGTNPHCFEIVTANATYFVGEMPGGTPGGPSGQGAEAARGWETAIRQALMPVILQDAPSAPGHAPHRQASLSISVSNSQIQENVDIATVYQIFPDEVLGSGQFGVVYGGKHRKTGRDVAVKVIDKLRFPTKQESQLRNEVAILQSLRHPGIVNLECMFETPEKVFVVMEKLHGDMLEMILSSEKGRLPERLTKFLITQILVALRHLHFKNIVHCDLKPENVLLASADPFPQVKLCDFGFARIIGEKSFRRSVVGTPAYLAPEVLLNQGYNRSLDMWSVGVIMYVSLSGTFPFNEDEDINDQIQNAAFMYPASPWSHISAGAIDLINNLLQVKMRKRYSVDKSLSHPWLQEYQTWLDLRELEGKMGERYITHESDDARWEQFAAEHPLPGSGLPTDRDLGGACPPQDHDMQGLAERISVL
In words: Inhibition of PKD2 (unknown origin) at 30 uM by microfluidic mobility shift assay relative to control. The gist of the method:
as §1

Experiment [8] addresses Tyrosine-protein kinase Lyn (Homo sapiens, UniProt P07948). Put plainly: Inhibition of LYN (unknown origin) at 30 uM by microfluidic mobility shift assay relative to control. In a few lines:
as §1

Experiment [9] has as its target Insulin receptor (Homo sapiens) (UniProt P06213). In words: Inhibition of INSR (unknown origin) at 30 uM by microfluidic mobility shift assay relative to control. The gist of the method:
as §1

Experiment [10] deals with Mitogen-activated protein kinase 14 (Homo sapiens) (UniProt Q16539). In words: Inhibition of p38alpha (unknown origin) at 30 uM by microfluidic mobility shift assay relative to control. The gist of the method:
as §1

Experiment [11] addresses Tyrosine-protein kinase Fyn (Homo sapiens, UniProt P06241). In words: Inhibition of FYN (unknown origin) at 30 uM by microfluidic mobility shift assay relative to control. The gist of the method:
as §1

Experiment [12] deals with Glycogen synthase kinase-3 beta (Homo sapiens, UniProt P49841). Put plainly: Inhibition of GSK3beta (unknown origin) at 30 uM by microfluidic mobility shift assay relative to control. In a few lines: as §1
Sequence of Glycogen synthase kinase-3 beta (P49841 whole entry, looked up): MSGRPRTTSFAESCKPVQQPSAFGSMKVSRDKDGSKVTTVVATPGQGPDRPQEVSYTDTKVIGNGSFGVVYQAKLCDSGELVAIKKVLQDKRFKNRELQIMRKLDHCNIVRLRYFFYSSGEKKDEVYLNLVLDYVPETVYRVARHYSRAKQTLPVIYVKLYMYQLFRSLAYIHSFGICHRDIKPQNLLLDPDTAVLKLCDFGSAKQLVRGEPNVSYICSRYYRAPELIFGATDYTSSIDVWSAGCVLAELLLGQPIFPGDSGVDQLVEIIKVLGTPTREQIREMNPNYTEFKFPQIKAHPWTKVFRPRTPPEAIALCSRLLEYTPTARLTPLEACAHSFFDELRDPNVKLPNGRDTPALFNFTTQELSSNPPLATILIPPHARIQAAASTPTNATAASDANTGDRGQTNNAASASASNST
Experiment [13] deals with RAC-beta serine/threonine-protein kinase (Homo sapiens, UniProt P31751). Put plainly: Inhibition of AKT2 (unknown origin) at 30 uM by microfluidic mobility shift assay relative to control. The gist of the method:
as §1

The target in experiment [14] is Serine/threonine-protein kinase Chk2 (Homo sapiens, UniProt O96017). Put plainly: Inhibition of CHK2 (unknown origin) at 30 uM by microfluidic mobility shift assay relative to control. The gist of the method: as §1
In experiment [15] the target is Protein kinase C (PKC) (Homo sapiens) (UniProt O94806+P41743+P17252+P05129+Q05655+P05771+Q05513+Q02156+P24723+Q15139+Q04759). In words: Inhibition of PKC (unknown origin) at 30 uM by microfluidic mobility shift assay relative to control. In a few lines:
as §1

Sequence of Tyrosine-protein kinase Lyn (P07948 2-512 limits assumed): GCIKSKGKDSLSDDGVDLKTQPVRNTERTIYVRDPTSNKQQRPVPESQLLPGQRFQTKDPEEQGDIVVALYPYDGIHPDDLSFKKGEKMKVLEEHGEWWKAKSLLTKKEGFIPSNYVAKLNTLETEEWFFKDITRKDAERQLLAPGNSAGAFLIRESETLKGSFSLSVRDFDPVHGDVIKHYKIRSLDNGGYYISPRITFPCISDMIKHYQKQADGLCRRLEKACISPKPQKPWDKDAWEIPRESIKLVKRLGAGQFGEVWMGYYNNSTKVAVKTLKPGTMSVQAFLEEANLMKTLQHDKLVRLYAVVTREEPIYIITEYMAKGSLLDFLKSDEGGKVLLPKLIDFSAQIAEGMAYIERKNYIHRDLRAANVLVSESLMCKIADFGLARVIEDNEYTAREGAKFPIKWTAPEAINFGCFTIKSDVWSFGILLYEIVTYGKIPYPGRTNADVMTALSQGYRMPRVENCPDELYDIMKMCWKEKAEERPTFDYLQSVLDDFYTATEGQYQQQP
Sequence of Insulin receptor (Homo sapiens) (P06213 28-758 limits assumed): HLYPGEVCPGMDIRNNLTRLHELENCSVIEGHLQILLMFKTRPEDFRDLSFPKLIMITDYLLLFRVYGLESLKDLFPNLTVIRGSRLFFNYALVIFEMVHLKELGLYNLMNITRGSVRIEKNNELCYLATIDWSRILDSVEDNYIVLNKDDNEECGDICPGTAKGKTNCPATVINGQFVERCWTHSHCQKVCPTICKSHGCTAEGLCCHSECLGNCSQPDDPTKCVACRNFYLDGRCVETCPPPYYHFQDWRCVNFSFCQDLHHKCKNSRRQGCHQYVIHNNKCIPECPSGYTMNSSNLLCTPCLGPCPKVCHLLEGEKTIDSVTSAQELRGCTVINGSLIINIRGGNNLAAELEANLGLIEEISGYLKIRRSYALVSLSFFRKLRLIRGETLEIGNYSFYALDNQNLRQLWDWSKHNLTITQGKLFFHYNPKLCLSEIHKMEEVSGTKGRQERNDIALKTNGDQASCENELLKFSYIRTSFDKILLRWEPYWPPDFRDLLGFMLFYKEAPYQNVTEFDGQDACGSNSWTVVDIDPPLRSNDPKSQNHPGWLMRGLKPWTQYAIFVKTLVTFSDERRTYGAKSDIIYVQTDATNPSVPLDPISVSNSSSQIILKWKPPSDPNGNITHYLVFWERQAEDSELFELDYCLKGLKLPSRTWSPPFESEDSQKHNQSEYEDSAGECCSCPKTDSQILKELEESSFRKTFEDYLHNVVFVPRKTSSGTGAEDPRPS
Sequence of Insulin receptor (Homo sapiens) (P06213 763-1382 limits assumed): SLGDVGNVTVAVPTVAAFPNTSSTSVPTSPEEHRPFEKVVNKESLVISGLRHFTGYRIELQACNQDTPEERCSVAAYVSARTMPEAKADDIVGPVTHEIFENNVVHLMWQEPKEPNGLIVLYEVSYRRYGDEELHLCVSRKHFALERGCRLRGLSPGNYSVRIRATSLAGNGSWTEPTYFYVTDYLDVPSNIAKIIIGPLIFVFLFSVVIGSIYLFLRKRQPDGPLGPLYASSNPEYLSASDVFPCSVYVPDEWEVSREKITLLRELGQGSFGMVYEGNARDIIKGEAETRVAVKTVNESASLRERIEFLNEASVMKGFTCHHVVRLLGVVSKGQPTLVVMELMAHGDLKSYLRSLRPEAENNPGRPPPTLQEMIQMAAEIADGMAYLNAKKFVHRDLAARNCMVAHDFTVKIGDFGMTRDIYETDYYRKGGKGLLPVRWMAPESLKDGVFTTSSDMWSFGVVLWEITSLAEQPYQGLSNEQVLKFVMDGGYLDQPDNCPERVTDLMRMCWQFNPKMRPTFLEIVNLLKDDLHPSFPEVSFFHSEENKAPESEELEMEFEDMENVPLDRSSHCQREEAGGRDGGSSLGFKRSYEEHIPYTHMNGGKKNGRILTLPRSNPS
Sequence of Tyrosine-protein kinase Fyn (P06241 2-537 limits assumed): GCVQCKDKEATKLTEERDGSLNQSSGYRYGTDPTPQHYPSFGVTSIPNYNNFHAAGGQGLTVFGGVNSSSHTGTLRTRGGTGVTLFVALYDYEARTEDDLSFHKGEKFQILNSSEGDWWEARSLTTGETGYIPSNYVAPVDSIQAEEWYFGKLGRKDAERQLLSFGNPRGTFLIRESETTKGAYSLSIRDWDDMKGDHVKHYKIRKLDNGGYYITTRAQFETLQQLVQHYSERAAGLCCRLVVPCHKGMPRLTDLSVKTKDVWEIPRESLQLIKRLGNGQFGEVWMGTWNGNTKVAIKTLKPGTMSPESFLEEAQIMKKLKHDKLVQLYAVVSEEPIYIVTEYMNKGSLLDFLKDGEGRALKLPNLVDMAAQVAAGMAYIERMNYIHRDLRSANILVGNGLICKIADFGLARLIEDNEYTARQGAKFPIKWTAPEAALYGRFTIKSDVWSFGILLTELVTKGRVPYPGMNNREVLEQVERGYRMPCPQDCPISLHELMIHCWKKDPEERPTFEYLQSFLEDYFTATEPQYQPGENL
Sequence of MAP kinase-activated protein kinase 2 (Homo sapiens) (P49137 whole entry, looked up): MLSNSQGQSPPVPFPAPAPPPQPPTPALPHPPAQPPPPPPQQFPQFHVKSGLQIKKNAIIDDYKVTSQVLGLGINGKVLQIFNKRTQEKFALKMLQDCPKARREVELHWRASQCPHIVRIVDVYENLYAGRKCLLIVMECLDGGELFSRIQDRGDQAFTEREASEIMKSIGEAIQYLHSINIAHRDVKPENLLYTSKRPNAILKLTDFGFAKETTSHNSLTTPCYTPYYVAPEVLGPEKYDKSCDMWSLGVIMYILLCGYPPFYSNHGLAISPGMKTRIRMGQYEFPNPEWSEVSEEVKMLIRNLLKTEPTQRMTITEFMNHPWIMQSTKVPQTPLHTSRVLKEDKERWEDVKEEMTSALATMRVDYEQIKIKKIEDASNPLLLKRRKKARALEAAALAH
Sequence of Mitogen-activated protein kinase 14 (Homo sapiens) (Q16539 whole entry): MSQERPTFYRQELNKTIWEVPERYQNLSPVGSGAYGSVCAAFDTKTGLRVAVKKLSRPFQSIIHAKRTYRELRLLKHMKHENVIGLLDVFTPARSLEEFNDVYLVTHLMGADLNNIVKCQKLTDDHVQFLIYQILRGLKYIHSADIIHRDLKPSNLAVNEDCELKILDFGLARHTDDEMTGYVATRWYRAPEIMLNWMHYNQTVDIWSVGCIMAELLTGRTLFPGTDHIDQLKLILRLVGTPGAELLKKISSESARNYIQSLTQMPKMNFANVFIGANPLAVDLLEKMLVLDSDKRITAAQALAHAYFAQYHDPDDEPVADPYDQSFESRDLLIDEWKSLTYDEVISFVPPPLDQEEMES
Sequence of RAC-beta serine/threonine-protein kinase (P31751 whole entry): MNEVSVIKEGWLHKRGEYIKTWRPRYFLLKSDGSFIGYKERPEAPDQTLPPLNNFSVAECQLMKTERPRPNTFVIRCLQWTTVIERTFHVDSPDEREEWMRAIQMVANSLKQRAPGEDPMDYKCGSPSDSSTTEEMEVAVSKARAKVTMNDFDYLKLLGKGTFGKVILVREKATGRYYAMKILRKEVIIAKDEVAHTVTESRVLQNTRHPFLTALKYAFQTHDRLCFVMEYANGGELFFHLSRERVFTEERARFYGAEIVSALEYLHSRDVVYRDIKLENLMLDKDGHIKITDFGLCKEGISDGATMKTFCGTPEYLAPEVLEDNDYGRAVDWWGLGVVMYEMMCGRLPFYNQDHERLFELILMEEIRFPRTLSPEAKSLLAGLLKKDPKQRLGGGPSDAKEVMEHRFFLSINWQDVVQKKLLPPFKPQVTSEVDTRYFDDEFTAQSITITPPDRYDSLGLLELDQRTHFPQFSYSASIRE

Turning to `c1nc(N2CCC3(CCCNC3)CC2)c2nc[nH]c2n1`, the inhibition (in general, the relative decrease from the control value, in per cent) in experiment [1] was found to be 97%; in experiment [2] it was 51%; in experiment [3], 100%; in [4] it was 98%; in experiment [5], 74%; in [6], 98%. The inhibition came out at 91% in [7]; 70% in [8]; 4% in experiment [9]; 0% in experiment [10]; 63% in [11]; 49% in experiment [12]. Further, the inhibition came out at 87% in experiment [13], 72% in experiment [14] and 41% in experiment [15].
Regarding `O=S(=O)(c1cccc2cnccc12)N1CCCC2(CCCNC2)C1` (stereo not given), the inhibition in experiment [1] is 94%; in experiment [2] it was 5%; in experiment [3] it was 79%; in experiment [4], 30%; in experiment [5], 4%; in experiment [6], 38%. In addition, the inhibition in experiment [7] is 18%; in [8], 19%; in [9], 5%; in [10], 7%; in experiment [11] it was 14%; in [12] it was 14%. Also, the results for the inhibition in experiment [13], in experiment [14] and in experiment [15] were 12%, 23% and 0%, respectively.
On to `c1nc(N2CCC3(CCCCO3)CC2)c2nc[nH]c2n1`, for which the inhibition in experiment [1] turned out to be 22%; in experiment [2] it was 24%; in [3] it was 77%; in experiment [4], 26%; in experiment [5], 20%; in experiment [6], 49%. Besides, the inhibition in experiment [7] is 40%; in experiment [8], 35%; in experiment [9] it was 12%; in experiment [10], 0%; in experiment [11] it was 97%; in experiment [12] it was 56%. Also, the inhibition in experiment [13] was 10%; in experiment [14] it was 47%; in experiment [15], 0%.
Turning to `NC1(Cc2ccccc2)CCN(S(=O)(=O)c2cccc3cnccc23)CC1`, the inhibition came out at 4% in experiment [1]; 0% in [2]; 80% in experiment [3]; 15% in experiment [4]; 0% in [5]; 58% in experiment [6]. The inhibition in experiment [7] is 16%; in experiment [8] it was 10%; in [9] it was 4%; in experiment [10], 10%; in experiment [11], 5%; in experiment [12], 19%. The inhibition amounted to 13% in [13], 8% in experiment [14] and 12% in experiment [15].
On to `c1ccc(CC2CCC3(CCN(c4ncnc5[nH]cnc45)CC3)NC2)cc1` (racemic), for which the inhibition in [1] came to 67%; in experiment [2], 7%; in experiment [3], 95%; in experiment [4], 80%; in experiment [5] it was 15%; in experiment [6], 75%. Also, the inhibition in experiment [7] stood at 30%; in experiment [8], 35%; in [9], 18%; in experiment [10] it was 6%; in experiment [11], 20%; in experiment [12] it was 14%. Moreover, the values for the inhibition in experiment [13], in experiment [14] and in experiment [15] were 36%, 58% and 1%, respectively.
For `O=S(=O)(c1cccc2cnccc12)N1CCC2(CCCN2)CC1`, the inhibition in experiment [1] worked out at 10%; in [2] it was 15%; in experiment [3], 92%; in [4] it was 28%; in experiment [5] it was 27%; in experiment [6], 85%. Besides, the inhibition in experiment [7] was found to be 81%; in experiment [8] it was 11%; in experiment [9], 0%; in experiment [10], 0%; in [11], 5%; in [12], 20%. The inhibition was 11% in [13], 50% in experiment [14] and 22% in experiment [15].
Turning to `O=S(=O)(c1cccc2cnccc12)N1CCCC12CCNCC2`, the inhibition in [1] amounted to 15%; in experiment [2], 7%; in experiment [3], 77%; in experiment [4], 27%; in experiment [5], 10%; in experiment [6] it was 47%. The inhibition in experiment [7] is 2%; in [8], 3%; in experiment [9] it was 3%; in experiment [10], 0%; in experiment [11], 1%; in experiment [12] it was 9%. Also, the figures for the inhibition in experiment [13], in [14] and in [15] were 13%, 12% and 5%, respectively.
For the compound `O=C(O)C1CCC2(CCN(c3ncnc4[nH]cnc34)CC2)NC1` (racemic), the inhibition amounted to 0% in [1]; 0% in [2]; 78% in experiment [3]; 40% in experiment [4]; 21% in experiment [5]; 51% in experiment [6]. Also, the inhibition was determined as 44% in experiment [7]; 16% in experiment [8]; 44% in experiment [9]; 21% in [10]; 5% in [11]; 28% in [12]. Also, the inhibition in experiment [13] is 17%; in [14], 2%; in experiment [15] it was 0%.
